ChEMBL document CHEMBL4251667, “Ribemansides A and B, TRPC6 Inhibitors from Ribes manshuricum That Suppress TGF-β1-Induced Fibrogenesis in HK-2 Cells” (J Nat Prod, 2018)
Active and inactive are the calls of the source. The calls are words filed in the database; no cut-off is given here.

Key:
HK-2 [1] = test: Effect on morphological changes in human HK2 cells at 1 uM measured after 36 hrs; assay type: ADME, cell-based; conditions: hk-2, 36 h
HK-2 [2] = test: Inhibition of TGFbeta1-induced epithelial-mesenchymal transition in human HK2 cells assessed as reduction in alpha-SMA expression measured after 36 hrs by Western blot analysis; assay type: functional, cell-based
HK-2 [3] = test: Effect on basal alpha-SMA expression in human HK2 cells at 1 uM after 36 hrs by Western blot analysis; assay type: ADME, cell-based; conditions: hk-2, 36 h
HK-2 [4] = test: Inhibition of TGFbeta1-induced epithelial-mesenchymal transition in human HK2 cells assessed as reduction in fibronectin release measured after 36 hrs by ELISA; assay type: functional, cell-based
HK-2 [5] = test: Inhibition of TGFbeta1-induced epithelial-mesenchymal transition in human HK2 cells assessed as reversal of spindle-like morphology measured after 36 hrs; assay type: functional, cell-based
Procedure, shortened: (§1)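 HK-2 cells kept in RPMI 1640 with 2 mg/mL NaHCO3, 10% FBS and 10 mM HEPES, then seeded at 6000 (96-well) or 40 000 (12-well) cells/well. Treated in serum-free medium with TGF-β1 (5 ng/mL), with or without test agent, for 36 h. Morphology scored as cell length/width ratio (n = 40). Run twice, each in duplicate.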

HK-2 [6] = test: Inhibition of TGFbeta1-induced epithelial-mesenchymal transition in human HK2 cells assessed as reduction in fibronectin release at 30 uM measured after 36 hrs by ELISA; assay type: functional, cell-based
HK-2 [7] = test: Inhibition of TGFbeta1-induced epithelial-mesenchymal transition in human HK2 cells assessed as reversal of spindle-like morphology at 30 uM measured after 36 hrs; assay type: functional, cell-based; procedure, shortened: as §1
HK-2 [8] = test: Inhibition of TGFbeta1-induced epithelial-mesenchymal transition in human HK2 cells assessed as reduction in alpha-SMA expression at 30 uM measured after 36 hrs by Western blot analysis; assay type: functional, cell-based
[9] = target: T1, Short transient receptor potential channel 6 (Mus musculus, UniProt Q61143); test: Inhibition of mouse TRPC6 expressed in HEK293 cells assessed as reduction in M085-induced intracellular calcium flux pretreated for 5 mins followed by M085 addition measured after 300 secs by Fluo-8AM dye based FLIPR assay; assay type: cell-based
T1 sequence (Q61143 whole entry): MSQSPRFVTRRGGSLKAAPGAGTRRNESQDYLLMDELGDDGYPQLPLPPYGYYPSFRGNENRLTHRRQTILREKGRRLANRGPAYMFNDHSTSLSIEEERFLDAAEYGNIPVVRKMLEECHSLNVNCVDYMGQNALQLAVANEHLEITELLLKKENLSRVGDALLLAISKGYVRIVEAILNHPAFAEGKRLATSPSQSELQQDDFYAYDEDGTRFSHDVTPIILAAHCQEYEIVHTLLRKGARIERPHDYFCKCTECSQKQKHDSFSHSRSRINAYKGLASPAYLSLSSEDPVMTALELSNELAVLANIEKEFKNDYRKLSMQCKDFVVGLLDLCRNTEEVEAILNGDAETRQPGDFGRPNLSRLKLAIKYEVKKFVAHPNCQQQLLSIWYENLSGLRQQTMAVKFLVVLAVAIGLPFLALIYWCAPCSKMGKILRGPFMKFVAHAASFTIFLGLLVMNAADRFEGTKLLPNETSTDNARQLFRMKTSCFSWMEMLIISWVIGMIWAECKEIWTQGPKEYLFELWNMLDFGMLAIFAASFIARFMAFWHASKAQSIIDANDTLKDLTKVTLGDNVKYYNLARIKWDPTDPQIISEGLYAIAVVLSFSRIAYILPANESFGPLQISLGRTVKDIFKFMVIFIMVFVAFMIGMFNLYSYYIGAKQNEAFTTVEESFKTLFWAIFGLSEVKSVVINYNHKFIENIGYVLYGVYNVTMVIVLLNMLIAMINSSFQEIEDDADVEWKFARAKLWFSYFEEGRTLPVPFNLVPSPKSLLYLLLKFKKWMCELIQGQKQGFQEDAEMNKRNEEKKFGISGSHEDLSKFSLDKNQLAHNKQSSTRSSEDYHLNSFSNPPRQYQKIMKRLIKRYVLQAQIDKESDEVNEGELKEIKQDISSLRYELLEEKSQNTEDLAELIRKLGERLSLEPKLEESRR
Procedure, shortened: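 HEK-293 cells stably expressing mouse TRPC6, on poly-D-lysine plates (~20 000 cells/well), cultured 6 h. Loaded with 4 μM Fluo-8/AM for 45 min, washed. FLIPR read: baseline 30 s, then compound or vehicle 5 min, then M085 (1 μM). Signal expressed as F/F0; AUC over 300 s after M085 used for concentration–response. Twice, each in triplicate.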

IC50 [9]	SMILES	Activity (HK-2 [1])	inhibition (HK-2 [2])	Activity (HK-2 [3])	inhibition (HK-2 [4])	inhibition (HK-2 [5])	inhibition (HK-2 [6])	inhibition (HK-2 [7])	inhibition (HK-2 [8])
–	Cl.Cl.N#Cc1ccc(O[C@@H]2c3ccccc3C[C@H]2N2CCC[C@@H](N)C2)c(Cl)c1	Non-Toxic	Dose-dependent effect	Non-Toxic	Dose-dependent effect	Dose-dependent effect	–	–	–
24.5 µM	N#C/C(=C\CO)CO[C@@H]1O[C@H](COC(=O)c2ccc(O)cc2)[C@@H](O)[C@H](O)[C@H]1O	–	–	–	–	–	Active	Active	Active
25.6 µM	COc1cc(C(=O)OC[C@H]2O[C@@H](OC/C(C#N)=C/CO)[C@H](O)[C@@H](O)[C@@H]2O)ccc1O	–	–	–	–	–	Active	Active	Active
